The values below come from paper PMC5901702 (Journal of biomolecular screening, 2012).

The target of assay [1] is T1, rat IDE (Rattus norvegicus, UniProt P35559).
T1 sequence (P35559 1-1019): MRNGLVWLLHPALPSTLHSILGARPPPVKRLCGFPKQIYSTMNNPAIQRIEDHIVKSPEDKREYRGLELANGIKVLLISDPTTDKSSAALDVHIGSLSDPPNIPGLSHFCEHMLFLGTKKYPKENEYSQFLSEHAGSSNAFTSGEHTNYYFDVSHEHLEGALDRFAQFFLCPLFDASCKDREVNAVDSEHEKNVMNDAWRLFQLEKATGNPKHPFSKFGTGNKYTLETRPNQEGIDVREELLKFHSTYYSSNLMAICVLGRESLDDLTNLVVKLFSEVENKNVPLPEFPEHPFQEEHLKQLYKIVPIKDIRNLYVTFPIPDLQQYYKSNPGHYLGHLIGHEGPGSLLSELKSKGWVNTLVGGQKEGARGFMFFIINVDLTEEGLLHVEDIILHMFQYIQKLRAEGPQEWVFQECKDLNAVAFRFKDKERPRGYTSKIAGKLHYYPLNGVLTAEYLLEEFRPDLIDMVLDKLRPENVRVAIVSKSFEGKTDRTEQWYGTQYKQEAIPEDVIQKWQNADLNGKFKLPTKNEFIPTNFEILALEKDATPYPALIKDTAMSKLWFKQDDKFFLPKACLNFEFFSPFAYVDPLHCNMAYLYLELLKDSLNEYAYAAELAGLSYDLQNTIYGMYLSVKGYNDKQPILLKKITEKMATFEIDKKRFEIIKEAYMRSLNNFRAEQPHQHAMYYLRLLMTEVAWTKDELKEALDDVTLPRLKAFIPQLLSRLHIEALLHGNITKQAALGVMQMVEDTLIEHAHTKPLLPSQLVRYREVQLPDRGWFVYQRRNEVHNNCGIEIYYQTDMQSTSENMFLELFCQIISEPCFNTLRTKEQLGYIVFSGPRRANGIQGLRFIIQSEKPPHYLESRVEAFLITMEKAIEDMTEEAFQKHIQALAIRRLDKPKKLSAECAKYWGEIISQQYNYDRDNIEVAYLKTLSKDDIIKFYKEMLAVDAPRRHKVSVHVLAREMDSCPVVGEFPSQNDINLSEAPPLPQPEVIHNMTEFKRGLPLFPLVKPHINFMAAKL
Nature of the assay: Native PAGE mobility shift of rat IDE. The format is binding. The settings on record: ATP 3 mM. The essentials: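 Rat IDE was preincubated 60 min at 37 °C with compound (100 µM) or ATP (3 mM). It was mixed 1:1 with 2× native sample buffer (0.6 M Tris-HCl pH 6.8, 20% glycerol, bromophenol blue), run on 10% native PAGE at 4 °C and silver-stained.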

Assay [2] has as its target T1, rat IDE. The assay can be described thus: ATP effect on rat IDE activity and activators. The format is biochemical. The method, boiled down:
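Rat IDE (87.7 nM) with 50 µM a-factor–based internally quenched fluorogenic substrate in 50 mM Tris pH 7.5 containing BSA and 1 mM ATP. Compounds were used at optimal levels taken from Tris/BSA dose-response curves. ATP titration (0–10 mM) was also run in 0.1 M KPi pH 7.6 or Tris/BSA. Activity is % of water- or DMSO-treated control, n = 4.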

Assay [3] concerns the target T1, rat IDE. Nature of the assay: Dose-response of rat IDE activation. The format is biochemical. The settings on record: rat IDE activation, a-factor–based substrate. The method, boiled down: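 Rat IDE (10 µg/mL) in 0.1 M KPi pH 7.6 was preincubated 10 min at 37 °C with activator (up to 1 mM), then mixed 1:1 with a-factor–based fluorogenic substrate (50 µM final). Fluorescence (320 ex) was read over 60 min and rate taken from the 15–30 min window. Baseline was subtracted and rates normalized to trypsin/pronase E full digestion. AC50 came from best-fit curves, or [Max]50 where the curve was not sigmoidal.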

For the compound `Nc1ncnc2c1ncn2[C@@H]1O[C@H](COP(=O)(O)OP(=O)(O)OP(=O)(O)O)[C@@H](O)[C@H]1O` [ATP, adenosine triphosphate, reference compound], the “native PAGE mobility shift of IDE” value on rat IDE [1] was “did not observe a mobility shift”. Also, on rat IDE [2] (KPi buffer, assay conditions used for HTS), the “ATP-dependent activation of IDE” value was “not observed”. At rat IDE [2] (Tris/BSA buffering system), the maximum activating concentration entry is on record as “approximately 1 mM”.

With `Cc1ccc(C(=O)Nc2ccc(S(=O)(=O)O)c3cc(S(=O)(=O)O)cc(S(=O)(=O)O)c23)cc1NC(=O)c1cccc(NC(=O)Nc2cccc(C(=O)Nc3cc(C(=O)Nc4ccc(S(=O)(=O)O)c5cc(S(=O)(=O)O)cc(S(=O)(=O)O)c45)ccc3C)c2)c1` [suramin, reference compound], the dose-response profile result at rat IDE [3] is “hormetic response”.
